This note sets out measurements from ChEMBL document CHEMBL4017500 (J Med Chem, 2017).

The subject of assay [1] is Bacteria. The assay can be described thus: Binding affinity to bacterial CoCoNDM-1 expressed in Escherichia coli BL21(DE3) assessed as CoCoNDM-1-compound ternary complex formation at 3 to 5 equiv by 1H NMR spectroscopic method. In outline:
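Apo-NDM-1 concentrated to ~1 mM and loaded with 2 equiv CoCl2. Samples in 50 mM HEPES, 150 mM NaCl, 10% D2O, pH 6.8. Compounds from 50–100 mM DMSO stocks titrated in ~5 μL aliquots. 1H spectra recorded at 292 K, 300.16 MHz.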

The subject of assay [2] is Bacteria. The assay can be described thus: Binding affinity to bacterial CoCoNDM-1 expressed in Escherichia coli BL21(DE3) assessed as CoCoNDM-1-compound ternary complex formation at 1 equiv by 1H […] spectroscopic method.
In assay [3] the test system is Bacteria. The assay can be described thus: Binding affinity to bacterial CoCoNDM-1 expressed in Escherichia coli BL21(DE3) assessed as CoCoNDM-1-compound ternary complex formation at 1 to 2 equiv after 30 mins by UV-Visible spectroscopic method. In outline: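 Apo-NDM-1 at 300 μM in 50 mM HEPES, 150 mM NaCl, pH 6.8, loaded with 2 molar equiv CoCl2. […] Absorbance read 300–700 nm at 25 °C as difference spectra against buffer blank, normalized at 700 nm.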

The test system of assay [4] is Bacteria. The assay can be described thus: Binding affinity to bacterial NDM-1 expressed in Escherichia coli BL21(DE3) assessed as Zn2+ stripping up to 128 uM after 30 mins by equilibrium dialysis method. In outline:
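NDM-1 (8 μM final) in 50 mM HEPES pH 7.5 mixed with compound at 0–128 μM for 30 min. Then dialyzed 4 h against metal-free 50 mM HEPES pH 7.5. Residual Zn(II) measured by ICP-AES at 213.856 nm.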

The subject of assay [5] is Bacteria. The assay can be described thus: Binding affinity to bacterial NDM-1 expressed in Escherichia coli BL21(DE3) assessed as increase in intrinsic tryptophan fluorescence up to 32 uM after 30 mins by luminescence spectrometric method relative to control. The procedure, abridged: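 NDM-1 at 2 μM final in 50 mM HEPES pH 7.5 mixed with compound at 4–32 μM, incubated 30 min. Emission scanned 300–400 nm with excitation at 280 nm. Relative tryptophan fluorescence read at 348 nm, with buffer set to 0% and inhibitor-free NDM-1 to 100%. Control run with 2 μM L-tryptophan in place of enzyme.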

Assay [6] is described as follows: Fluorescence quenching activity assessed as reduction in tryptophan fluorescence up to 32 uM after 30 mins by luminescence spectrometric method. In outline:
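NDM-1 (2 μM final) in 50 mM HEPES pH 7.5 with compound at 4–32 μM for 30 min. Excitation 280 nm, emission scanned 300–400 nm, intensity taken at 348 nm. Scaled with buffer as 0% and inhibitor-free enzyme as 100%. Free L-tryptophan (2 μM) run as control.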

Active and inactive are the calls of the source. No cut-off for these calls is given here.

Consider `C[C@H](CS)C(=O)N1CCC[C@H]1C(=O)O`, for which the outcome in the assay on Bacteria [1], in the assay on Bacteria [2] and in the assay on Bacteria [3] was Active. Moreover, the result (in the assay with Bacteria [4]; in assay [6]) was inactive. Also, the Activity with Bacteria [5] was determined as 10%.
